JNK3 inh = JNK3 (human) kinase inhibition; P53779; purified JNK3 kinase activity, HTS; inhibition, % at 8 µM; 60,000 compounds, 0.61% hits; AID 746; in the data active = inhibition above about 17%;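 also: 0% = DMSO and 100% = reference inhibitor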
M1 ag = agonists of M1 muscarinic receptor | CHO-M1 cells, Fluo-4 calcium fluorescence, agonist mode; stronger effect = higher value | B-score at 10 µM | 64,000 compounds, 3% hits;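 active = fluorescence rise, raw or as B-score row- and column-corrected plate score, outside the 99.7% band of its plate's samples, either direction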
HEK293 NFkB inh = inhibitors of the PMA/ionomycin-induced NF-kB reporter in HEK293 cells | HEK-293 NF-kB luciferase reporter, luminescence | inhibition, % at 3 µM | 62,000 compounds, 0.21% hits;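 active = inhibition above the mean of all tested compounds plus 3 SD, cut at about 40% in these data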;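 also: 0% = stimulated DMSO wells and 100% = 10 µM reference inhibitor 5653914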
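Timing: 1 h pretreatment, 16 h stimulation, 37 °C; system: HEK-293 cells with stable firefly luciferase reporter driven by four HIV NF-kB elements; doses: 3 µM once, 0.30% DMSO; measured by: luciferase luminescence; control set: DMSO and 10 µM reference inhibitor; repeats: single test; reagent: PMA plus ionomycin mix as NF-kB-activating stimulus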
M1 antagonist = antagonists of rat M1 muscarinic receptor | P08482 | CHO-M1 cells, Fluo-4 calcium, ACh EC80 antagonist mode; stronger effect = lower value | B-score at 10 µM | 64,000 compounds, 3.4% hits | AID 628;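 active = calcium fluorescence response, raw or row-and-column corrected B-score, differing from the plate sample mean either way at a set confidence level, mostly lower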
Target sequence (P08482 whole entry, looked up): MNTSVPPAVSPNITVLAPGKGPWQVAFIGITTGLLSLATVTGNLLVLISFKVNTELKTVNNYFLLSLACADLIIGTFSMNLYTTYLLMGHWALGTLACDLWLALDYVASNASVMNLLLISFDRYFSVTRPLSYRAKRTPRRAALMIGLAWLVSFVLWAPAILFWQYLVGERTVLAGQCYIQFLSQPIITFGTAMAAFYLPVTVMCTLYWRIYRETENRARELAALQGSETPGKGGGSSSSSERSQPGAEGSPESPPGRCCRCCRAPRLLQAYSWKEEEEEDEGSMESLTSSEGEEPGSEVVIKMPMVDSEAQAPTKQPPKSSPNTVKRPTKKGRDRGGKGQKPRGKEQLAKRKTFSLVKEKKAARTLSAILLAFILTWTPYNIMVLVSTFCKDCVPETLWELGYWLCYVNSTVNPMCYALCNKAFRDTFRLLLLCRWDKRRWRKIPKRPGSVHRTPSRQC
BAP1 inh = inhibitors of human BAP1 deubiquitinase | Q92560 | calls only at 20 µM | 72,000 compounds, 0.48% hits | recombinant BAP1, Ub-AMC hydrolysis fluorescence kinetic; stronger effect = lower value;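 active = activity remaining at or below 50% of control, provided the compound also passes the data quality filters; inactive = the rest, including low values that fail the filters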;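 also: 100% = DMSO wells rate and 0% = substrate alone blank rate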
Her2 expr inh = lowers expression of human Her2 kinase | P04626 | SKBR-3 HER2 protein level, AlphaScreen, 18-24 h; stronger effect = lower value | AID 645 | HER2 level % of control, % at 10 µM | 65,000 compounds, 0.69% hits;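 active = HER2 level under 5% of the carrier-only control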;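 also: 100% = DMSO carrier and 0% = 500 nM PU-H71 HSP90 inhibitor; lower value means stronger loss of Her2 protein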
An asterisk follows results filed as active; i = inactive; . = no result given; + = active, no number. Shown are actives, neighbours in structure and some others; about 6.6% of the full set was active somewhere.

SMILES | JNK3 inh | M1 ag | HEK293 NFkB inh | M1 antagonist | BAP1 inh | Her2 expr inh
C#CCN(CC#C)c1ccc([N+](=O)[O-])cc1 | . | . | . | . | i | .
N#CCc1ccc(NC(=O)c2cccs2)cc1 | . | . | . | . | i | .
Cc1ccc(C)c(N2CCN(C(=O)c3ccc(NS(=O)(=O)c4c(C)noc4C)cc3)CC2)c1 | 9 | 0.09 | 16 | 2.2* | i | 103
CCOc1ccc(Nc2c3c(nc4ncnn24)CC(C)CC3)cc1 (configuration not stated) | -3 | 1.2 | 4 | 2.4* | i | 79
O=c1c2c3nc4ccccc4nc3n(-c3ccc4c(c3)OCCO4)c2ncn1CC1CCCO1 (configuration not stated) | -1 | -0.013 | -2 | -1.8* | i | 90
CCc1[nH]nc2c1C(c1cccnc1)C(C#N)=C(N)O2 (configuration not stated) | 7 | 0.64 | -10 | 0.012 | i | 112
CCN(CC)CCCNC(=O)N[C@@H](Cc1ccccc1)C(=O)O | 4 | -0.31 | 10 | 0.14 | i | 102
COc1ccc(C(c2nnnn2C2CCCC2)N2CCc3ccccc3C2)cc1OC (configuration not stated) | 3 | -0.35 | 17 | 0.45 | i | 81
COc1ccc(-c2cc(C(F)(F)F)n3nc(C(=O)N4CCCC4)cc3n2)cc1 | -3 | -0.72 | 8 | 1.8* | i | 103
Cc1ccccc1Cn1c(SCc2ccc(Cl)cc2)nc2c1c(=O)n(C)c(=O)n2C | . | . | . | . | i | .
Cc1cc2nc(-c3ccc(SCC(=O)N4CCOCC4)nc3)[nH]c2cc1C | . | 12* | -13 | -0.58 | . | 95
COc1ccc(/C(O)=C2/C(=O)C(=O)N(CCCN(C)C)C2c2ccco2)cc1Cl (configuration not stated) | 0 | 35* | . | -0.73 | i | 94
CCOc1ccc(-c2nnn(CC(=O)Nc3cc(OC)ccc3OC)n2)cc1OCC | 5 | -0.24 | 15 | -0.44 | i | 90
COc1cc(CC(=O)Nc2ncc(C)s2)cc(OC)c1OC | 42* | 0.88 | 13 | 1.8 | i | 80
COCCCN1C(=O)C(O)=C(C(C)=O)C1c1cccc(F)c1 (configuration not stated) | -2 | 1.8 | 10 | 0.23 | i | -16*
O=C(CSc1nc2ccccc2o1)Nc1ccc(Cl)cn1 | . | . | . | . | i | .
NC(=O)c1c(NC(=O)c2ccc(S(=O)(=O)N3CCCC3)cc2)sc2c1CCCC2 | . | . | . | . | i | .
Nc1nc2n(n1)C(c1cccs1)CC(c1ccc(Br)cc1)N2 (configuration not stated) | 7 | -0.71 | . | 0.62 | i | -20*
O=c1oc2c3c4c(cc2cc1-c1nc2ccccc2[nH]1)CCCN4CCC3 | -3 | 338* | -49 | -15* | i | 85
O=C(Cc1cccs1)Nc1nc2c(s1)CCCC2 | 4 | -0.41 | 46* | -0.57 | i | 109
CCN(CC)S(=O)(=O)c1cc(C(=O)Nc2cccc(O)c2)ccc1C | . | . | . | . | i | .
COC(=O)c1ccccc1NC(=O)COC(=O)CSCC(=O)N1CCOCC1 | 19* | 0.0026 | 6 | -0.078 | i | 103
CCOc1ccc2c(c1)nc1n2C(=O)CC(c2ccccc2)S1 (configuration not stated) | . | . | . | . | i | .
CCOc1ccc(-c2nc(N)ncc2-c2ccccc2)c(O)c1 | 51* | -0.097 | 20 | -0.018 | i | 87
O=C(CCN1CCN(c2ccc(Cl)cc2)CC1)Nc1ccccc1F | 6 | 0.03 | -6 | 2.1* | i | 89
SMILES | JNK3 inh | M1 ag | HEK293 NFkB inh | M1 antagonist | BAP1 inh | Her2 expr inh
Cc1ccc2nc(-c3ccc(NC(=O)c4cc5ccccc5o4)cc3)sc2c1 | . | . | . | . | i | .
N=c1c2c(-c3ccccc3)c(-c3ccccc3)n(Cc3ccco3)c2ncn1Cc1ccco1 | 0 | 1.6 | 12 | -0.062 | i | 4.4*
Cn1nc(C(=O)NCC2CCCO2)c2ccccc2c1=O (configuration not stated) | 2 | -0.75 | 11 | -0.13 | i | 80
N#Cc1c(N)sc(=S)c2c1CCN(Cc1ccccc1)C2 | 8 | -0.63 | -6 | -1.6 | i | 0.0*
COC(=O)c1cc(N)c(Cl)s1 | . | . | . | . | i | .
COc1ccc2nc(NC(=O)Cc3ccc(OC)c(S(=O)(=O)N4CCOCC4)c3)sc2c1 | 29* | 0.023 | 10 | 0.033 | i | 75
C=CCN=C(NC#N)SCc1ccccc1Cl | -3 | -0.54 | 11 | -0.36 | i | -4.6*
O=C(O)CCn1c(-c2ccccc2)cc2c1CCCC2=O | 3 | 0.45 | 7 | 0.72* | i | 143
COC(=O)C1=C(N)Oc2cc(C)n(C)c(=O)c2C1c1ccc(Cl)c(Cl)c1 (configuration not stated) | 1 | -0.11 | 11 | 0.5 | i | 3.3*
CCOC(=O)c1[nH]c(C)c(/C(O)=C2\C(=O)C(=O)N(CCN(C)C)C2c2ccco2)c1C (configuration not stated) | -1 | -0.46 | 8 | -2.3* | i | 83
CCC(=O)Nc1cccc(-c2nc3ccccc3c(=O)o2)c1 | 15 | -0.75 | 11 | -1.6 | i | 77
Nc1nonc1-c1noc(CCCOc2ccc(Cl)cc2Cl)n1 | 3 | . | 0 | . | i | 93
COc1ccc(C(=S)N2CCN(c3cccc(Cl)c3)CC2)cc1 | . | . | . | . | i | .
Cc1ccc2c(CC(=O)NCc3ccc4c(c3)OCO4)coc2c1 | 1 | -0.51 | 6 | 0.3 | i | 86
Fc1cccc(-c2cc3nc4c(c(N5CCN(c6cnccn6)CC5)n3n2)CCCC4)c1 | -6 | 14* | 4 | 0.0026 | i | 79
CC(C)N(Cc1ccccc1)C(=O)COC(=O)c1ccc2c(c1)OCCO2 | . | -0.31 | 6 | -0.33 | i | 49
Cn1c(NCC(O)c2ccccc2)nc2c1c(=O)n(Cc1ccc(Cl)cc1)c(=O)n2C (configuration not stated) | -7 | 0.92 | . | 0.036 | i | -28*
O=c1c2[nH]c3cccc(Cl)c3c2ncn1Cc1ccncc1 | 22* | 0.053 | 7 | -0.52 | i | 68
COc1ccccc1-c1nn2c(-c3ccccc3Cl)nnc2s1 | -1 | -2* | 18 | -0.57 | i | 91
COC(=O)CC1=C(C(=O)OC)C(c2ccc3c(c2Cl)OCO3)C(C#N)=C(N)O1 (configuration not stated) | -4 | 0.18 | . | 0.089 | i | -22*
CC(=O)Oc1ccc(-c2ccc(C=Nc3ccc(S(=O)(=O)Nc4nccs4)cc3)cc2)cc1 | . | . | . | . | i | .
CC(=O)Oc1cc(OC(C)=O)c2c(=O)c(-c3ccc4c(c3)OCCO4)c(C)oc2c1 | . | . | . | . | i | .
O=C(Nc1ccc2oc(-c3ccccc3Br)nc2c1)c1cccc(Br)c1 | . | . | . | . | i | .
Cc1ccc2c(c1)CC1(CN2C)C(=O)OC2(CCCCC2)OC1=O | 31* | -0.27 | 21 | 0.66 | i | 90
COc1ccc(N2CCN(C(c3ccccc3)c3nnnn3Cc3ccc(F)cc3)CC2)cc1 (configuration not stated) | 6 | -0.47 | 15 | -0.029 | i | 87
SMILES | JNK3 inh | M1 ag | HEK293 NFkB inh | M1 antagonist | BAP1 inh | Her2 expr inh
O=C(O)c1cccc(S(=O)(=O)NCc2ccccc2)c1 | . | . | . | . | i | .
COC(=O)c1c(C#N)c(N)nc2c1CCCC2 | 19* | -0.26 | 7 | 0.37 | . | 83
Nc1cccc2c1C(=O)N(c1ccccc1)C2=O | 5 | 70* | 18 | -0.37 | i | 64
c1ccc2c(c1)C(=Nn1cnnc1)c1ccccc1-2 | . | -0.16 | 6 | -0.25 | i | 120
CCC(C)[C@@H](NC(=O)OC(C)(C)C)c1nnc(S(=O)(=O)Cc2cccc(C)c2)o1 (some centres not stated) | 6 | 0.7 | -2 | -0.039 | i | -17*
O=C(Nc1ccc2c(c1)OCO2)c1cnn2cccnc12 | -2 | -0.24 | -23 | 0.036 | i | -21*

From PubChem BioAssay
